Reference: ChEMBL document CHEMBL3272234, “Analgesic agents. 3. New bridged aminotetralins” (1976)
The source made the active and inactive calls. The rule behind the calls is not given here.

How the values were obtained:
Rattus norvegicus [1] = organism: Rattus norvegicus; assay: Analgesic activity in Charles River rat by tail flick test relative to morphine; type: functional
In short: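 Rats (groups of six or ten) dosed ip in aqueous solution or Tween-80 suspension, with doses as mg base/kg. Potency expressed relative to morphine, which was taken as unity. Some estimates were based on two doses.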

Rattus norvegicus [2] = assay: Analgesic activity in po dosed Charles River rat by tail flick test; type: functional
In short: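 Oral dosing of rats, with doses calculated as mg base/kg. Read-out recorded as the number of rats showing analgesia over the number tested.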

Rattus norvegicus [3] = assay: Analgesic activity in ip dosed Charles River rat by tail flick test; type: functional
In short: (§1)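 Dosed intraperitoneally as aqueous solutions or Tween-80 suspensions to groups of six or ten rats. Doses expressed as mg base/kg. Read-out recorded as the number of rats showing analgesia over the number tested at each dose.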

Rattus norvegicus [4] = assay: Analgesic activity in Charles River rat at 50 mg/kg, ip by tail flick test; type: functional, organism-based; set-up: dose 50 mg/kg; in short: as §1
Rattus norvegicus [5] = assay: Analgesic activity in Charles River rat at 25 mg/kg, ip by tail flick test; type: functional, organism-based; set-up: dose 25 mg/kg; in short: as §1

SMILES | Ratio (Rattus norvegicus [1]) | ED50 (Rattus norvegicus [2]) | ED50 (Rattus norvegicus [3]) | Activity (Rattus norvegicus [4]) | Activity (Rattus norvegicus [5])
CC(=O)Oc1ccc2c(c1)[C@@]1(C)CCCCC(C2)[C@@H]1N.Cl | 0.44 | 40 mg/kg | 10 mg/kg | – | –
COc1ccc2c(c1)[C@@]1(C)CC=CCC(C2)[C@@H]1N.Cl | 0.27 | 6.25 mg/kg | 16.5 mg/kg | – | –
CC[C@@]12CC=CCC(Cc3ccc(OC)cc31)[C@@H]2N(C)C.Cl | – | – | 50 mg/kg | inactive | –
Br.C[C@@]12Cc3ccccc3CC(Cc3ccc(O)cc31)C2N (some centres undefined) | 0.35 | – | 12.5 mg/kg | – | –
Br.C[C@@]12CCCCC(Cc3ccc(O)cc31)[C@@H]2N | 0.6 | – | 7.4 mg/kg | – | –
CC[C@@]12CC=CCC(Cc3ccc(OC)cc31)[C@@H]2N.Cl | 1.05 | 6.25 mg/kg | 4.2 mg/kg | – | –
CC[C@@]12CC=CCC(Cc3ccc(O)cc31)[C@@H]2N | 2.53 | 6.25 mg/kg | 1.75 mg/kg | – | –
Br.C[C@@]12Cc3ccccc3CCC(Cc3ccc(O)cc31)C2N (some centres undefined) | – | – | 25 mg/kg | – | –
COc1ccc2c(c1)[C@@]1(C)CCCCCC(C2)[C@@H]1[N+](C)(C)[O-].Cl | 0.44 | 16.5 mg/kg | 10 mg/kg | – | –
C[C@@]12CC=CCC(Cc3ccc(O)cc31)[C@@H]2N.Cl | 1.26 | – | 6.25 mg/kg | – | –
CN1CC[C@]23c4c5ccc(O)c4O[C@H]2[C@@H](O)C=C[C@H]3[C@H]1C5 [MORPHINE] | 1 | – | – | – | –
COc1ccc2c(c1)[C@@]1(C)CC=CCC(C2)[C@@H]1N(C)C.Cl | – | – | 50 mg/kg | inactive | –
COc1ccc2c(c1)[C@@]1(C)Cc3ccccc3CC(C2)C1N.Cl (some centres undefined) | 0.31 | – | 14.5 mg/kg | – | –
CC[C@@]12CC=CCC(Cc3ccc(OC)cc31)[C@@H]2NC.I | – | – | 25 mg/kg | – | –
CCC(=O)O[C@](Cc1ccccc1)(c1ccccc1)[C@H](C)CN(C)C [PROPOXYPHENE] | – | – | 10.4 mg/kg | – | –
C[C@@]12CCCCC(Cc3ccc(OC(=O)C4CC4)cc31)[C@@H]2N.Cl | 0.81 | 16.5 mg/kg | 5.5 mg/kg | – | –
COc1ccc2c(c1)[C@@]1(C)CCCCCC(C2)[C@@H]1N.Cl | 0.44 | – | 10 mg/kg | – | –
CC[C@@]12Cc3ccccc3CC(Cc3ccc(OC)cc31)C2N.Cl (some centres undefined) | – | – | 50 mg/kg | – | –
COc1ccc2c(c1)[C@@]1(C)Cc3ccccc3CCC(C2)C1N.O=C(O)/C=C/C(=O)O (some centres undefined) | – | – | 25 mg/kg | – | inactive
